Screens (PubChem BioAssay)
PABP1 MLLE inh: blocks PAM2 peptide binding to the PABP1 MLLE domain. AID 588489. GST-MLLE / FITC-PAM2 fluorescence polarization. P11940. inhibition, % at 20 µM. 360,000 tested, 0.36% active; in the data active means inhibition above about 35%, passing the limit was not always enough;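 further: plate controls were DMSO wells with GST-MLLE for no effect and wells lacking GST-MLLE protein for full effect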
MT1-MMP act inh: MT1-MMP (human) activation inhibition; 360,000 tested, 0.061% active; AID 651647; P50281; GFP/RFP ratio change, % at 20 µM; HT1080 RFP-PRO-GFP cells, GFP/RFP ratio fluorescence, overnight; percent of plate control window, DMSO zero;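 active means GFP/RFP ratio change of at least 30% with cell ATP level not reduced by more than half and red fluorescence within 50% of control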
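Assay system – RFP-PRO-GFP reporter HT1080 cells · Compound dosing – single dose of 20 µM compound, 1% DMSO final · Incubation – overnight compound exposure at 37 °C · Measure – GFP/RFP fluorescence ratio · Benchmarks – DMSO wells and RFP-L50D-GFP cells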
PABP FP inh: blocks human PABP binding to poly(A) RNA. P11940. fluorescence polarization. inhibition, % at 35 µM. 290,000 tested, 1% active;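 further: calls also rest on retests at 20 µM and on dose response follow-up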
SKN-1 inh: C. elegans SKN-1 inhibition; inhibition, % at 21.8 µM; C. elegans VP596 Pgst-4::GFP/RFP ratio, acrylamide-induced, 24 h; 360,000 tested, 0.49% active;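 active means interference check ratio from 0.5 to 1.5 plus GFP to RFP signal ratio inhibition reaching or exceeding a fixed threshold, cut at about 30% in these data, passing the limit was not always enough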
eIF4H inh: inhibitors of RNA binding by human eIF4H | Q15056 | eIF4H fluorescence polarization binding assay | 290,000 tested, 0.94% active | inhibition, % at 35 µM;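 further: calls also rest on retests at 20 µM and on dose response follow-up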
Numbers without * were called inactive; ? = inconclusive; . = no result given; + = active, no number. Only some compounds are listed: those with a hit (about 1.7% of all), similar ones and a draw of the others. Unless noted, how the calls were made is not given here.

SMILES	PABP1 MLLE inh	MT1-MMP act inh	PABP FP inh	SKN-1 inh	eIF4H inh
Cc1nc(SCC(=O)NCc2ccco2)c2c3c(sc2n1)CCCC3	-1	-3	6	5	-7
Cc1c(NC(=S)Nc2cccc(Cl)c2)c(=O)n(-c2ccccc2)n1C	16	-2	98	2	+
COc1cccc(C(=O)NC2=NCCS2)c1OC	40*	5	2	7	-9
O=c1cc(CN2CCN(c3ccccc3F)CC2)c2ccccc2o1	6	-1	.	24	.
CC(=O)Nc1cc(C(F)(F)F)ccc1OCC1CCCO1 (stereo not given)	-11	2	-6	37*	0
COc1ccc(/C(C)=N\NC(=O)CSc2nnc(C)s2)cc1	48*	-2	12	8	-8
Cc1cc(C)nc(Nc2nc(=O)c3ccccc3s2)n1	38*	4	4	7	7
CCCCn1cnc2sc(-c3ccccc3)cc2c1=O	-5	3	-7	18	-5
Nc1ccc2ncccc2c1N	11	-36	0.7*	4	87*
NC(=O)c1c(NC(=O)C2CCCO2)sc2c1CCCCC2 (stereo not given)	41*	-4	-13	11	12
O=C(N/N=C/c1ccc([N+](=O)[O-])o1)c1cn2ccc3ccccc3c2n1	-2	0	69*	6	82*
Nc1cc(Cl)cc2c1-c1ccc(Cl)cc1C2	-9	0	.	34	.
N#CC(C#N)=Cc1cccn1-c1ccc(C(=O)O)cc1	0	1	104	6	87*
Cc1ccc(OCCC(=O)NNC(=O)c2ccccc2F)cc1	2	-4	.	-1	.
COc1cc(N=c2ssnc2Cl)cc(OC)c1	28	-10	28	15	-8
O=C(OCc1c(-c2ccccc2)ncc2ccccc12)c1cccc(Br)c1	13	2	.	-4	.
O=C(Nc1cccc([N+](=O)[O-])c1)c1cc2ccccc2cc1O	-1	.	16*	4	61*
COc1ccc(Nc2ccc(N3C(=O)CC(C)C3=O)cc2[N+](=O)[O-])cn1 (stereo not given)	40*	4	2.6*	-12	74
COc1cccc(NC(=S)Nc2cc(C)cc(C)n2)c1	45*	-4	1	0	-4
FC(F)c1nc2nc(Cl)c(Cl)nc2[nH]1	0	3	.	2	.
CCc1ccc(NC(=O)c2cc(-c3ccco3)on2)cc1	-8	0	0	45*	-1
COc1cccc(-c2nc(-c3cccs3)no2)c1	0	-1	1	46*	6
N#C/C(=C(/O)COC(=O)CCc1ccc(S(=O)(=O)N2CCOCC2)cc1)c1nc2ccccc2[nH]1	-12	-35	41*	22	81
Cc1occc1C(=O)NCc1ccccc1	17	9	10	-6	2
Cc1cc(C)c2c(CC(=O)NC(C)C)coc2c1	9	2	-2	1	-3
SMILES	PABP1 MLLE inh	MT1-MMP act inh	PABP FP inh	SKN-1 inh	eIF4H inh
O=C(Nc1ccc(S(=O)(=O)Nc2nccs2)cc1)c1nn(-c2ccc(F)cc2)ccc1=O	6	-2	48*	-1	80*
CC1(OC(=O)c2ccc(Cl)nc2)C(=O)C=C2C=C3CCCN3C=C2C1=O (stereo not given)	-3	6	62*	12	101*
CCN(CC)Cc1c(C(=O)N/N=C(\C)c2ccncc2)nnn1-c1nonc1N	6	2	-8	8	-8
CCCC(=O)Nc1nnc(-c2ccco2)s1	11	0	0	-10	24
O=C1C(Cl)=C(N2CCC(C(=O)O)CC2)C(=O)c2ccccc21	55*	-6	34	5	13
CCOC(=O)c1ccc(Nc2nnc(C(C)(C)C)c(=O)[nH]2)cc1	-17	.	-3	37*	-3
COc1ccc(N(CC(=O)NC2CCCCC2)C(=O)CNC(=O)c2cccs2)cc1	12	0	0	41*	-4
O=C(CCC1CCCC1)NNC(=O)c1ccccc1O	31	0	.	-4	.
Cc1cc(NC(=O)CSc2nccn2-c2cccc(Cl)c2)no1	69*	4	-6	-12	-5
